Data set [1] deals with Trypanosoma brucei rhodesiense. Kind of data set: Antiparasitic activity against Trypanosoma brucei rhodesiense STIB900 bloodstream forms assessed as reduction in cell viability after 70 hrs by alamar blue assay. Type of data set: functional, organism-based. In general terms: Resazurin is reduced to fluorescent resorufin, in cell work by metabolically active cells.
The test system of a further data set is L6. Description: Cytotoxicity against in rat L6 cells assessed as reduction in cell viability after 70 hrs by alamar blue assay. Type of data set: cell-based. Conditions: L6, 70 h; call rule not given here. Summed up: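 L-6 rat skeletal myoblasts seeded at 4×10^4/mL. 37 °C, 5% CO2, 70 h, then resazurin viability read by fluorescence after 2–4 h. IC50 from sigmoidal inhibition curves.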

The nature of data set [2]: Redox potential of the compound assessed as one electron redox potential by pulse radiolysis method. The format is physicochemical.
Data set [3] deals with Lymphocyte. Description: Genotoxicity in human lymphocytes assessed as micronucleated binucleate cells level at 0.03 ug/mL incubated for 24 hrs measured under no recovery condition in absence of rat liver S9 fraction (reference value: 0.50%). Type of data set: toxicity, cell-based.
Data set [4] relates to Lymphocyte. Description: Genotoxicity in human lymphocytes assessed as micronucleated binucleate cells level at […] incubated for 20 hrs measured post 28 hrs recovery in absence of rat liver S9 fraction (reference value: 0.3%). The format is toxicity, cell-based.
For data set [5], the system named is Lymphocyte. Kind of data set: Genotoxicity in human lymphocytes assessed as micronucleated binucleate cells level at 5 ug/mL incubated for 20 hrs measured post 28 hrs recovery in absence of rat liver S9 fraction (reference value: 0.4%). The format is toxicity, cell-based. Put shortly:
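Cultures were PHA-stimulated pooled female donor whole-blood lymphocytes, grown 48 h at 37 °C before treatment, with cytochalasin-B 6 µg/mL added at treatment. Without S9, exposure was 20 h with 28 h recovery. With rat S9, exposure was 3 h with 45 h recovery. Micronucleated binucleate cells were scored at 1000 per replicate on Giemsa-stained slides.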

[6] abbreviates: Trypanosoma brucei, STIB900, 70 h, read-out: IC50.

The structures appear in SMILES notation. Converted amounts (≈) assume the structure as drawn. Bounds are passed on as bounds.

The results in this text go back to ChEMBL document CHEMBL2150875, “1-Aryl-4-nitro-1H-imidazoles, a new promising series for the treatment of human African trypanosomiasis” (Eur J Med Chem, 2011).

The term IC50 denotes the concentration that inhibits the measured activity by half.

Consider `Cc1ccc(-n2cnc([N+](=O)[O-])c2)c(C)c1`, for which, in data set [1], the IC50 result is “Not Active”.

Take `O=[N+]([O-])c1cn(-c2ccc3c(c2)OCO3)cn1`: the IC50 in data set [1] (setting [6]) is 940 nM; with L6, more than 90 µg/mL.

Consider `COc1ccc(-n2cnc([N+](=O)[O-])c2)cc1OC`, for which the IC50 entry in data set [1] is “Not Active”.

With `O=[N+]([O-])c1cn(-c2ccccc2Cl)cn1`, the concentration for half-maximal inhibition (IC50) result in data set [1] is on record as “Not Active”.

As to `COc1ccc(-n2cnc([N+](=O)[O-])c2)c(OC)c1`, the IC50 result in data set [1] is “Not Active”.

In the case of `Cc1ncc([N+](=O)[O-])n1CCO` [METRONIDAZOLE], the Activity in data set [2] is reported as -516 mV.

With `O=[N+]([O-])c1cn(-c2c(F)cccc2F)cn1`, the IC50 result in data set [1] was “Not Active”.

In the case of `CSc1ccc(OCc2ncc([N+](=O)[O-])n2C)cc1` [FEXINIDAZOLE], the half-inhibitory concentration (IC50) in data set [1] (setting [6]) was 2570 nM; in the data set on L6 it was more than 90 µg/mL. Moreover, in data set [2], the Activity was -511 mV.

For the compound `O=[N+]([O-])c1cn(-c2ccccc2Br)cn1`, the IC50 entry in data set [1] is “Not Active”.

In the case of `O=[N+]([O-])c1cn(-c2cc(Cl)ccc2Cl)cn1`, the half-maximal inhibitory concentration (IC50) entry in data set [1] was “Not Active”.

In the case of `O=[N+]([O-])c1cn(-c2ccc(Cl)cc2Cl)cn1`, the concentration for half-maximal inhibition (IC50) result in data set [1] is on record as “Not Active”.

As for `CC[C@]1(O)C[C@@H]2CN(CCc3c([nH]c4ccccc34)[C@@](C(=O)OC)(c3cc4c(cc3OC)N(C)[C@H]3[C@@](O)(C(=O)OC)[C@H](OC(C)=O)[C@]5(CC)C=CCN6CC[C@]43[C@@H]65)C2)C1` [VINBLASTINE], the Activity with Lymphocyte [3] was 6.06%.

For `O=[N+]([O-])c1cc[n+]([O-])c2ccccc12` [4-NITROQUINOLINE-1-OXIDE], the results for the Activity in the data set with Lymphocyte [4] and in the data set with Lymphocyte [5] were 4.8% and 3.5%, respectively.

Take `NCCCC(N)(C(=O)O)C(F)F` (configuration not stated) [EFLORNITHINE]: the half-inhibitory concentration (IC50) in data set [1] (setting [6]) stood at 3800 nM; in the data set on L6 it was 12 µg/mL (≈ 65.9 µM).

Consider `Nc1nc(N)nc(Nc2ccc([As]3SCC(CO)S3)cc2)n1` (configuration not stated) [MELARSOPROL], for which the half-inhibitory concentration (IC50) with L6 amounted to 1.3 µg/mL.

For `O=[N+]([O-])c1cn(-c2ccc(F)cc2F)cn1`, the half-inhibitory concentration (IC50) result in data set [1] was “Not Active”.

As for `Cc1ccc(-n2cnc([N+](=O)[O-])c2)c(Br)c1`, the IC50 entry in data set [1] is reported as “Not Active”.
